From ChEMBL document CHEMBL4513216, “Probing the Open Global Health Chemical Diversity Library for Multistage-Active Starting Points for Next-Generation Antimalarials” (ACS Infect Dis, 2020)

experiment: Toxicity liver stage against HepG2, at 10uM; type: cell-based; design: test concentration 10 uM, cell line HepG2-A16-CD81EGFP; conditions: human, HepG2-A16-CD81EGFP cells; read-out: INHIBITION
How it was run: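 Uninfected HepG2-A16-CD81EGFP cells, 3 × 10^3 per well, 1536-well, plated on prespotted compound at 10 μM final, parasite-free screening media added to match infected plates; puromycin 10 μM positive, DMSO 0.5% negative; run in parallel with 48 h PbLuc assay at 37 °C, 5% CO2; viability by CellTiter-Glo luminescence, normalized to controls.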

| Compound | cytotoxicity at 10 µM |
| --- | --- |
| F[C@@H]1CN(CC2CC2)C[C@@H]1OCc1nc2cnccc2[nH]1 | 8.42% |
| CCN(CC)CCSc1nnc(N2CCN(c3ccc(F)cc3)CC2)s1 | -5.12% |
| O=C1NC(c2ccccc2)=N[C@@]12CC[C@@H]1CN(Cc3cccnc3)C[C@@H]12 | 6.8% |
| CC(C)c1ncc(CN2CCC(O)(c3ccccc3F)CC2)cn1 | -0.882% |
| Cc1nc(N(C)C)cc(C2(C)CCNCC2)n1 | -6.07% |
| Cc1cnn(CC2CCN(CC(O)c3ccccc3)CC2)c1 (stereo not given) | -8.46% |
| CCC(Sc1ncc(CO)n1C)c1ccccc1 (stereo not given) | -45.3% |
| Cc1ccc(C)c(-n2ncc(NC(=O)NC3(C)CCOC3)c2C)c1 (stereo not given) | -41.6% |
| CN(C)CC(O)Cn1cc(NCc2ccc(Br)cc2)cn1 (stereo not given) | 7.48% |
| Cc1cc(CNS(=O)(=O)CCCC#N)ccc1N(C)C | -5.18% |
| CCc1nnc(C(C)N2CCN(CCC(=O)NC3CC3)CC2)o1 (stereo not given) | 16% |
| Cc1noc(CCCNC(=O)C2CSCN2C(=O)C(C)(C)C)n1 (stereo not given) | -54.4% |
| COC(=O)CN(C(=O)c1ccc(Cl)cn1)c1cccc(F)c1 | -8.61% |
| Cn1cc(CC2CC(=O)N(Cc3ccccc3OC(F)F)C2=O)cn1 (stereo not given) | 2.21% |
| c1nc(N2CCCC2Cn2cncn2)c2ccsc2n1 (stereo not given) | 14.1% |
| Cn1cc(N2CCC(NC(=O)c3ccccc3F)C2=O)cn1 (stereo not given) | -1.26% |
| CCC(CC)c1cc(CNC(=O)N2CCC(n3cncn3)CC2)on1 | -4.16% |
| O=C(Nc1ccc(CC(=O)N2CCSCC2)cc1)NC1CCCC1 | -7.01% |
| O=C(Nc1ccc(F)c(-n2cccc2)c1)NC1(CCO)CCOCC1 | 8.67% |
| CN(C)c1nc(N)nc(CSCCC(=O)Nc2cccc(Cl)c2)n1 | 0.779% |
| O=S(=O)(c1ccccc1)N1CCN(Cc2ccc(F)cc2Br)CC1 | -2.57% |
| NC(=O)CN1CCC(OCc2ccc(Cl)c(Cl)c2)CC1 | -0.497% |
| O=C(CNc1ccccc1S(=O)(=O)C(F)F)NCc1ccco1 | -53% |

| Compound | cytotoxicity at 10 µM |
| --- | --- |
| O=C(NCC1(O)CCOC1)NCC1(c2ccccc2Cl)CC1 (stereo not given) | -45.7% |
| CCOCC1CN(C(=O)CC2=CCCCC2)Cc2nnn(C)c21 (stereo not given) | -110% |
| CCc1cnc(N2C[C@H]3CCCC(N(C)Cc4ccccn4)[C@H]3C2)nc1 (stereo not given in full) | -114% |
| COCCC(=O)N1CCC2(COCc3cnc(-c4cccnc4)nc32)C1 (stereo not given) | -115% |
| CCOc1ncccc1CNc1cc(COC)ncn1 | 6.41% |
| Cc1nc(C(=O)N2CCN(C(=O)C3CCC3)[C@@H]3CS(=O)(=O)C[C@@H]32)cs1 | 12.5% |
| c1c[nH]c(-c2cn(CCSc3cnn[nH]3)nn2)n1 | -47.5% |
| CCn1cnnc1Cn1cccc(C(F)(F)F)c1=O | -9.8% |
| Cc1cc(N2CCN(C(=O)C(C)n3ccnc3C(C)C)CC2)cc(C)n1 (stereo not given) | -3.59% |
| Cc1occc1C(=O)NCc1cccnc1N(C)C | -5.89% |
| Cn1cc(CN2CCN(CC3(c4ccccc4)CC3)CC2)cn1 | 2.86% |
| Cn1ccnc1CNC(=O)c1cnc(C2CCNCC2)cn1 | -1.31% |
| Cc1ccccc1OC1CCN(CC(=O)Nc2cnn(C)c2C)CC1 | -8.09% |
| c1ccc(CN2CCc3ncnc(C4CCOC4)c3CC2)nc1 (stereo not given) | 8.88% |
| c1csc(CN2CCC3(CCCN3CC3CC3)CC2)n1 | 8.22% |
| Cc1cc(CN2C[C@@H]3COC[C@]3(COCc3csc(C)n3)C2)no1 | 1.17% |
| O=C(C[C@@H]1COC[C@H]2CN(Cc3ccccn3)C[C@@H]12)N1CCOCC1 | -1.63% |
| CC(=O)N1CCn2c(-c3ccccc3)cnc2C12CCNCC2 | 7.43% |
| CC(C)N1[C@H](Cn2cccn2)C[C@@H]2CN(C3CCOCC3)CC[C@@H]21 | 3.92% |
| O=c1cc(CNS(=O)(=O)C2CC2)nc2n1CCCN(CC1CC1)C2 | -104% |
| COCCN1CCN(Cc2c(C)noc2C)Cc2ccc(C)nc21 | 3.47% |
| CC(C)CCN1C[C@@H]2C[C@H](C(=O)Nc3ccccc3)[C@H](C1)O2 | -7.99% |
